Results taken from ChEMBL document CHEMBL1153899, “Discovery of benzothiazole derivatives as efficacious and enterocyte-specific MTP inhibitors” (Bioorg Med Chem Lett, 2009).
pIC50: −log10 of the molar value. Calls of active or inactive are those of the source. No cut-off for these calls is given here.

Legend:
[1] = Half life in Sprague-Dawley rat liver at 10 mg/kg, po; format: ADME, organism-based; design: dose 10 mg/kg, route oral
Outline: (§1)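 Dose-proportionality PK in Sprague–Dawley rats (n = 3) given single oral doses of 3, 10, 30 or 100 mg/kg. Liver and plasma were sampled at 0.5, 1, 2, 4 and 8 h and assayed for drug concentration to derive Cmax, AUC(0–∞) and T1/2.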

[2] = Half life in Sprague-Dawley rat liver at 30 mg/kg, po; format: ADME, organism-based; design: dose 30 mg/kg, route oral; outline: as §1
[3] = Half life in Sprague-Dawley rat liver at 100 mg/kg, po; format: ADME, organism-based; design: dose 100 mg/kg, route oral; outline: as §1
Mus musculus [4] = assay: Increase in peptide YY level in 3-day high fat diet fed C57BL/6 mouse at 10 mg/kg, po daily for 3 days; format: functional, organism-based; design: dose 10 mg/kg
Mus musculus [5] = assay: Increase in peptide YY level in 3-day high fat diet fed C57BL/6 mouse at 3 mg/kg, po daily for 3 days; format: functional, organism-based; design: dose 3 mg/kg
Outline: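 C57BL/6 male mice (n = 9) on high-fat diet were dosed po once daily for 3 days with vehicle (5% PEG400, 0.25% Tween 80, 94.25% H2O) or test article, then given a final morning dose. Blood was taken at 30 min, 2 h and 6 h, and PYY was measured by EIA kit. Statistics by Student's t test.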

Mus musculus [6] = assay: Decrease in plasma triglyceride level in […] C57BL/6 mouse at 3 mg/kg, po daily for 3 days measured after 6 hrs; format: functional; design: scale not given: the % may be the effect or the level left
Outline: (§2)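 Lean C57BL/6 mice were given high-fat diet for 1 week, then dosed orally once daily in the evening for 3 days. Food intake and body weight were recorded daily. At the end a morning dose was given, and blood was drawn at 30 min, 2 h and 6 h for plasma triglycerides.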

Mus musculus [7] = assay: Decrease in plasma triglyceride level in […] C57BL/6 mouse at 10 mg/kg, po daily for 3 days measured after 6 hrs; format: functional; design: scale not given: the % may be the effect or the level left
HepG2 = assay: Inhibition of apoB secretion in human HepG2 cells after 40 hrs by ELISA; format: functional, cell-based; details: HepG2, 40 h
[8] = Inhibition of MTP from dog liver microsomes by scintillation counting; design: species or system Canis lupus familiaris, Microsome
Mus musculus [9] = assay: Decrease in total food intake in 3-day high fat diet fed C57BL/6 mouse at 3 mg/kg, po daily for 3 days; format: functional; design: scale not given: the % may be the effect or the level left; outline: as §2
Mus musculus [10] = assay: Decrease in total food intake in 3-day high fat diet fed C57BL/6 mouse at 10 mg/kg, po daily for 3 days; format: functional; design: scale not given: the % may be the effect or the level left
Mus musculus [11] = assay: Decrease in body weight in […] at 3 mg/kg, po daily for 3 days; format: functional, C57BL/6; design: scale not given: the % may be the effect or the level left
Mus musculus [12] = assay: Decrease in body weight in […] at 10 mg/kg, po daily for 3 days; format: functional, C57BL/6; design: scale not given: the % may be the effect or the level left
Mus musculus [13] = assay: Decrease in total food intake in 28-day diet-induced obesity C57BL/6 mouse model at 3 mg/kg, po daily for 4 weeks measured on day 21; format: functional; design: scale not given: the % may be the effect or the level left
Outline: (§3)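 C57BL/6 male mice were fed high-fat diet for 4 weeks beforehand to about 40 g and kept on it throughout. Groups of n = 10 were dosed po once daily for 4 weeks at 1 or 3 mg/kg, or vehicle (5% PEG400, 0.25% Tween 80, 94.25% H2O). Food was weighed and replaced with pre-weighed food 3 times weekly. Fed plasma glucose was taken at 2 weeks and insulin at 4 weeks.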

Mus musculus [14] = assay: Decrease in total food intake in 28-day diet-induced obesity C57BL/6 mouse model at 1 mg/kg, po daily for 4 weeks measured on day 21; format: functional; design: scale not given: the % may be the effect or the level left; outline: as §3
Mus musculus [15] = assay: Decrease in body weight in 28-day diet-induced obesity C57BL/6 mouse model at 3 mg/kg, po daily for 4 weeks; format: functional; design: scale not given: the % may be the effect or the level left; outline: as §3
Mus musculus [16] = assay: Increase in body weight in 28-day diet-induced obesity C57BL/6 mouse model at 1 mg/kg, po daily for 4 weeks; format: functional; outline: as §3
Mus musculus [17] = assay: Decrease in plasma glucose level in 28-day diet-induced obesity C57BL/6 mouse model at 1 to 3 mg/kg, po daily for 4 weeks measured on week 2; format: functional, organism-based; outline: as §3
Mus musculus [18] = assay: Decrease in plasma glucose level in 28-day diet-induced obesity C57BL/6 mouse model at 1 to 3 mg/kg, po daily for 4 weeks; format: functional, organism-based; outline: as §3
Mus musculus [19] = assay: Decrease in insulin level in 28-day diet-induced obesity C57BL/6 mouse model at 3 mg/kg, po daily for 4 weeks; format: functional, organism-based; design: dose 3 mg/kg; outline: as §3
Mus musculus [20] = assay: Decrease in plasma triglyceride level in 28-day diet-induced obesity C57BL/6 mouse model at 1 to 3 mg/kg, po daily for 4 weeks; format: functional, organism-based; outline: as §3
Mus musculus [21] = assay: Decrease in total cholesterol level in 28-day diet-induced obesity C57BL/6 mouse model at 1 to 3 mg/kg, po daily for 4 weeks; format: functional, organism-based
Mus musculus [22] = assay: Toxicity in 28-day diet-induced obesity C57BL/6 mouse model assessed as liver alanine aminotransferase level at 1 to 3 mg/kg, po daily for 4 weeks; format: organism-based; design: dose 1-3 mg/kg, route oral; details: in vivo, 672 h
Outline: (§4)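 C57BL/6 male mice kept on high fat diet 4 weeks before study (body weight about 40 g) and throughout; n = 10, dosed orally once daily for 4 weeks at 1 or 3 mg/kg, vehicle 5% PEG400, 0.25% Tween 80, 94.25% H2O; liver weight and ALT, AST, alkaline phosphatase assessed after 4 weeks.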

Mus musculus [23] = assay: Toxicity in 28-day diet-induced obesity C57BL/6 mouse model assessed as liver aspartate aminotransferase level at 1 to 3 mg/kg, po daily for 4 weeks; format: organism-based; design: dose 1-3 mg/kg, route oral; details: in vivo, 672 h; outline: as §4
Mus musculus [24] = assay: Toxicity in 28-day diet-induced obesity C57BL/6 mouse model assessed as liver alkaline phosphatase level at 1 to 3 mg/kg, po daily for 4 weeks; format: organism-based; design: dose 1-3 mg/kg, route oral; details: in vivo, 672 h; outline: as §4
Mus musculus [25] = assay: Toxicity in 28-day diet-induced obesity C57BL/6 mouse model assessed as increase in liver weight at 1 to 3 mg/kg, po daily for 4 weeks; format: organism-based; design: dose 1-3 mg/kg, route oral; details: in vivo, 672 h; outline: as §4
[26] = Clearance in Sprague-Dawley rat at 1 mg/kg, iv; format: ADME, organism-based; design: dose 1 mg/kg, route intravenous; details: in vivo
[27] = Half life in Sprague-Dawley rat at 1 mg/kg, iv; format: ADME, organism-based; design: dose 1 mg/kg, route intravenous; details: in vivo
[28] = Volume of distribution in Sprague-Dawley rat at 1 mg/kg, iv; format: ADME, organism-based; design: dose 1 mg/kg, route intravenous; details: in vivo
Outline: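 Rats given IV bolus at 1 mg/kg; clearance, half-life and volume of distribution derived from plasma drug concentrations.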

Work on CC(C)c1ccc(-c2ccccc2C(=O)Nc2ccc3nc(C(=O)N[C@H](C(=O)N(C)Cc4ccc(F)cc4)c4ccccc4)sc3c2)cc1 yielded a half-life [1] of 19.4 h, a half-life [2] of 23.7 h and a half-life [3] of 6.44 h. For the same compound, the Activity (Mus musculus [4]) was “Active”, the Activity (Mus musculus [5]) was “Active” and the Activity (Mus musculus [6]) was 11%. For the same compound, the Activity (Mus musculus [7]) was 45%, the pIC50 (HepG2) was 8.21 and the pIC50 [8] was 7.95. The Activity (Mus musculus [9]) was 14%, the Activity (Mus musculus [10]) was 19% and the Activity (Mus musculus [11]) was 3%. The Activity (Mus musculus [12]) was 4%, the Activity (Mus musculus [13]) was 12% and the Activity (Mus musculus [14]) was 9%. For the same compound, the Activity (Mus musculus [15]) was 3%, the Activity (Mus musculus [16]) was 1% and the Activity (Mus musculus [17]) was “Active”. The Activity (Mus musculus [18]) was “Active”, the Activity (Mus musculus [19]) was “Active” and the Activity (Mus musculus [20]) was “Active”. For the same compound, the Activity (Mus musculus [21]) was “Active”, the Activity (Mus musculus [22]) was “Non-toxic” and the Activity (Mus musculus [23]) was “Non-toxic”. For the same compound, the Activity (Mus musculus [24]) was “Non-toxic”, the Activity (Mus musculus [25]) was “Non-toxic” and the clearance [26] was 17.2 mL/min/kg. It also gave a half-life [27] of 2 h and a Vd [28] of 2.99 L/kg.
